Measurements as given in ChEMBL document CHEMBL1150151, “Dictyoquinazols A, B, and C, new neuroprotective compounds from the mushroom Dictyophora indusiata” (J Nat Prod, 2002).
Blank lines part the entries; values can stand above or below the compound they belong to. Activity calls are given as the source filed them. The rule behind the calls is not given here.

Experiments:
Cortical neurone [1] = test: Neuroprotective activity against glutamate-induced neurotoxicity in ICR mouse cortical neurons at 5 to 10 uM preincubated for 1 hr before glutamate challenge measured after 24 hrs by MTT assay; format: functional
Outline: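 Cortical neurons from E15 ICR mouse embryos, matured 12 days, supplement-free neurobasal during assay. 1 h compound pretreatment (0.1% methanol final), then 20 μM glutamate, kept 24 h. MTT 1 mg/mL for 1 h at 37 °C, formazan dissolved in DMSO, absorbance 540 nm; percent protection from control and glutamate-only OD.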

Cortical neurone [2] = test: Neuroprotective activity against NMDA-induced neurotoxicity in ICR mouse cortical neurons preincubated for 1 hr before NMDA challenge measured after 24 hrs by MTT assay; format: functional
Outline: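 12-day ICR mouse (E15) cortical cultures in neurobasal medium without supplement. Pretreatment with compound (methanol vehicle, 0.1% final) for 1 h, then 40 μM NMDA for 24 h. Compound range 10 to 30 μM. Survival by MTT reduction, formazan in DMSO read at 540 nm, normalised as (toxin+compound − toxin)/(control − toxin) × 100.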

Cortical neurone [3] = test: Neuroprotective activity against AMPA-induced neurotoxicity in ICR mouse cortical neurons preincubated for 1 hr before AMPA challenge measured after 24 hrs by MTT assay; format: functional
Outline: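 Primary cortical cultures from gestation day 15 ICR mouse embryos, grown 12 days in B27-supplemented neurobasal medium, switched to neurobasal without supplement. Compound in methanol (0.1% final), added 1 h before 80 μM AMPA, then 24 h. Viability read by MTT (1 mg/mL, 1 h, 37 °C; DMSO-dissolved formazan at 540 nm), expressed relative to control and excitotoxin-alone wells.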

Cortical neurone [4] = test: Neuroprotective activity against kainate-induced neurotoxicity in ICR mouse cortical neurons preincubated for 1 hr before kainate challenge measured after 24 hrs by MTT assay; format: functional
Outline: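 Mouse (ICR, gestation day 15) cortical neuron cultures used at day 12 in neurobasal medium lacking supplement. Compound in methanol (0.1% final) given 1 h ahead of 200 μM kainate; incubation 24 h more. Viability by MTT (1 mg/mL, 1 h), DMSO-solubilised formazan at 540 nm, scaled between kainate-alone and untreated control.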

[5] = test system: Radical scavenging activity; test: Antioxidant activity assessed as superoxide and DPPH radical scavenging activity; format: functional
[6] = Inhibition of monoamine oxidase at 60 to 100 uM
[7] = Neuroprotective activity against glutamate-induced neurotoxicity in primary cultured mouse cortical neurons preincubated for 1 hr before glutamate challenge measured after 24 hrs by MTT assay

Activity [6]: Active
SMILES: COc1ccc(N2CN(C=O)c3ccc(OC)cc3C2=O)c(CO)c1
Activity (Cortical neurone [1]): Active
Activity (Cortical neurone [2]): Dose-dependent effect
Activity (Cortical neurone [3]): inactive
Activity (Cortical neurone [4]): inactive
Activity [5]: inactive
Activity [7]: inactive

Activity [6]: Active
SMILES: COc1ccc2c(c1)CN(c1ccc(OC)cc1CO)CN2C=O
Activity (Cortical neurone [1]): Active
Activity (Cortical neurone [2]): Dose-dependent effect
Activity (Cortical neurone [3]): inactive
Activity (Cortical neurone [4]): inactive
Activity [5]: inactive
Activity [7]: inactive

Activity [6]: Active
SMILES: COc1ccc(-n2cnc3ccc(OC)cc3c2=O)c(CO)c1
Activity (Cortical neurone [1]): Active
Activity (Cortical neurone [2]): Dose-dependent effect
Activity (Cortical neurone [3]): inactive
Activity (Cortical neurone [4]): inactive
Activity [5]: inactive
Activity [7]: inactive
